The text below walks through data of ChEMBL document CHEMBL1146857 (J Med Chem, 2006).

Active and inactive are the calls of the source. The rule behind the calls is not given here.

Assay [1] deals with HCT-116. The assay is described as follows: Increase in acetylated alpha-tubulin accumulation in human HCT116 cells after 8 hrs. In kind it is functional, cell-based. In short, it runs like this:
(§1)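 HCT116 cells were treated for 8 h in McCoy5A medium with 0.1% DMSO over a range of concentrations. Acetylated α-tubulin and histone H4 were detected by Western blot and quantified, and EC50 values were estimated from the concentration curves.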

For assay [2], the system named is HCT-116. The assay is described as follows: Increase in acetylated histone H4 accumulation in human HCT116 cells after 8 hrs. In kind it is functional, cell-based. In short, it runs like this: as §1
The target of a further assay is Histone deacetylase 4 (Homo sapiens, UniProt P56524). The assay is described as follows: Inhibition of HDAC4.
For assay [3], the species on record is Homo sapiens. Description: Selectivity for HDAC6 over HDAC1.
For the next assay, the target named is Histone deacetylase 1 (Homo sapiens, UniProt Q13547). The assay is described as follows: Inhibition of HDAC1.
The species named for assay [4] is Homo sapiens. Description: Selectivity for HDAC6 over HDAC4.
Assay [5] has as its target T1, Protein deacetylase HDAC6 (Homo sapiens, UniProt Q9UBN7).
T1 sequence (Q9UBN7 whole entry): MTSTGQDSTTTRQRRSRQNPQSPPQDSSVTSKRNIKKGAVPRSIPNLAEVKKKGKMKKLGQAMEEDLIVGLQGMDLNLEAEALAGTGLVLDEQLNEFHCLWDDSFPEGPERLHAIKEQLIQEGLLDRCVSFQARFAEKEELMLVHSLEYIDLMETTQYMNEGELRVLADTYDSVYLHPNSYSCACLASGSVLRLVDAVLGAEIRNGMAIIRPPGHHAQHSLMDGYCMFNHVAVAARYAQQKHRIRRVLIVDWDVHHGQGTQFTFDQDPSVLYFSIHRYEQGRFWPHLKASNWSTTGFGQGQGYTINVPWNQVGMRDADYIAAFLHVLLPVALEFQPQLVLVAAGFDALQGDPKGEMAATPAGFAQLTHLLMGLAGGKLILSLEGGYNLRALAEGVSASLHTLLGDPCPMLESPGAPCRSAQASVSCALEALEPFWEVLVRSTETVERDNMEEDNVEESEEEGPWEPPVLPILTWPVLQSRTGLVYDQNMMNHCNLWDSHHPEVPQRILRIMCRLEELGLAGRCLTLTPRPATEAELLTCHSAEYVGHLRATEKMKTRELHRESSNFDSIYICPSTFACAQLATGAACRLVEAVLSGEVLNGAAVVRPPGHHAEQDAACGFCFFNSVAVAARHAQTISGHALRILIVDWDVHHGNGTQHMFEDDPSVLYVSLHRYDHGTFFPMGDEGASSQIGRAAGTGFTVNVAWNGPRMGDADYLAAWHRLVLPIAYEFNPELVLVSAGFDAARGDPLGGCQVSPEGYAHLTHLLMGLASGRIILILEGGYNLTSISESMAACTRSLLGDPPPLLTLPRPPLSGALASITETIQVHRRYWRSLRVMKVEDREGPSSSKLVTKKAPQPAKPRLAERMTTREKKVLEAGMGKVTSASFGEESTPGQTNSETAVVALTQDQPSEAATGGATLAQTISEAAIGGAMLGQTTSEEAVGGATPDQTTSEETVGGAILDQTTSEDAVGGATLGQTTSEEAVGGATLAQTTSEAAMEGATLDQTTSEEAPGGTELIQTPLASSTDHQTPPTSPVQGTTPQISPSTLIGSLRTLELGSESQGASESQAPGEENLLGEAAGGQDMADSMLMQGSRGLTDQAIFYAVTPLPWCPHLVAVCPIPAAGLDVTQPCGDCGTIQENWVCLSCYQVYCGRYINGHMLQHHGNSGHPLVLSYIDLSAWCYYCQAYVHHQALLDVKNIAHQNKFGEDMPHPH
Description: Inhibition of HDAC6.

Chain of Histone deacetylase 1 (Q13547 whole entry): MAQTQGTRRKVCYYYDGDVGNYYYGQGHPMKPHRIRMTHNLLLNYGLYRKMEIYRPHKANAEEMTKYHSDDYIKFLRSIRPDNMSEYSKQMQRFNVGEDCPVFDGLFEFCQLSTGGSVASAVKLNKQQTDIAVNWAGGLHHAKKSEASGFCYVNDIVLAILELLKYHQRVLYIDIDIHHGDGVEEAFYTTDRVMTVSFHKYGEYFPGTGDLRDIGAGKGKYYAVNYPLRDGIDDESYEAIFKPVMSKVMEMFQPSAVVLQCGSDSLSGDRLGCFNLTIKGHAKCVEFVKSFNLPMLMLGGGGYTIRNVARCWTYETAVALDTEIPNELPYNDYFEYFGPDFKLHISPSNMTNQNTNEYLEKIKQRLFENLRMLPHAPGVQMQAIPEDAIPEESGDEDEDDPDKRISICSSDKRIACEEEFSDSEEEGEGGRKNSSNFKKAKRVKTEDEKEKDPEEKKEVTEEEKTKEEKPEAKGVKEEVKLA
Chain of Histone deacetylase 4 (P56524 whole entry): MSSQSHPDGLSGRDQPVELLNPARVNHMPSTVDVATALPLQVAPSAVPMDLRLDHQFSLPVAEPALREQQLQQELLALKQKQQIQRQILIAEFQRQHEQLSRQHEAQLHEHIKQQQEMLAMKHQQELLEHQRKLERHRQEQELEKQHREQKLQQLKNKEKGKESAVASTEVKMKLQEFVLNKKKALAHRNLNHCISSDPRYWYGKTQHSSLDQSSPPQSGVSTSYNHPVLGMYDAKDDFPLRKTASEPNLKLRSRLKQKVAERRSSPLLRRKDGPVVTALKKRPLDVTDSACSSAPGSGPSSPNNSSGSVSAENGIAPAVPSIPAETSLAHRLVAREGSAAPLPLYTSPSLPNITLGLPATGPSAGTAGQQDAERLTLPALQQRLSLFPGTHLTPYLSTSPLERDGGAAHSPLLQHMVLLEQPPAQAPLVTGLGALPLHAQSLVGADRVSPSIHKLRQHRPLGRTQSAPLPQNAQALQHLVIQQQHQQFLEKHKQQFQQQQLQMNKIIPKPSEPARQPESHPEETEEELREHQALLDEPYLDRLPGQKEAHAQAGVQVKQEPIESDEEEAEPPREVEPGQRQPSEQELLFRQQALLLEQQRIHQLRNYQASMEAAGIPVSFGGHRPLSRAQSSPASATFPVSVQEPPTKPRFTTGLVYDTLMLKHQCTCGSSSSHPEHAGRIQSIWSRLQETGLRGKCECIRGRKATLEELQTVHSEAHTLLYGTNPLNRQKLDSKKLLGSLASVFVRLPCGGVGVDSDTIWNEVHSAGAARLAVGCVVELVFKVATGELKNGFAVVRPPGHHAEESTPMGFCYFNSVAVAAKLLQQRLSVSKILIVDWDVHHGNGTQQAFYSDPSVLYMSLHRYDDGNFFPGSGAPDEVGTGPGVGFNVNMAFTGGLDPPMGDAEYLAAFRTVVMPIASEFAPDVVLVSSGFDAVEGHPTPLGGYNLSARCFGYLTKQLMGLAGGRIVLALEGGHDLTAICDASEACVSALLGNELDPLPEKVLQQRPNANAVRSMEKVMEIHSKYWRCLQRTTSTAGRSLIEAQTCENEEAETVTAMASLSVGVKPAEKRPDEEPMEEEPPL

`CC(C)C(=O)SCCCCC[C@H](NC(=O)OC(C)(C)C)C(=O)NC1CCCCCC1`: in the assay on HCT-116 [1], the Activity result is “Dose-dependent effect”.

As to `CC(C)C(=O)SCCCCC[C@H](NC(=O)OC(C)(C)C)C(=O)NC1CCCC1`, in the assay with HCT-116 [1], the Activity entry is “Dose-dependent effect”.

Consider `CC(C)C(=O)SCCCCC[C@H](NC(=O)OC(C)(C)C)C(=O)NC(C)(C)C`, for which the Activity result in the assay with HCT-116 [1] is “Dose-dependent effect”.

For the molecule `CC(C)C(=O)SCCCCCCC(=O)Nc1cccc(-c2ccccc2)c1`, the outcome in the assay with HCT-116 [2] was Active.

Take `CC(C)(C)OC(=O)N[C@@H](CCCCCS)C(=O)NC1CCCCC1`: the 50% inhibitory concentration (IC50) (usually the concentration needed to halve the response being measured) on Histone deacetylase 4 was 1140 nM; on Histone deacetylase 1 it was 1270 nM; in assay [5] it was 36 nM. In addition, the values for the Selectivity ratio in the assay listed under Homo sapiens [3] and in the assay listed under Homo sapiens [4] were 35 and 32, respectively.

`CC(C)C(=O)SCCCCCCC(=O)Nc1nc(-c2ccccc2)cs1`: the result with HCT-116 [2] and with HCT-116 [1] was Active.

Take `CC(C)(C)OC(=O)N[C@@H](CCCCCS)C(=O)NC1CCCCCC1`: the half-maximal inhibitory concentration (IC50) against Histone deacetylase 4 was determined as 840 nM; against Histone deacetylase 1, 900 nM; in assay [5], 23 nM. In addition, the Selectivity ratio in the assay filed under Homo sapiens [3] turned out to be 39; in the assay listed under Homo sapiens [4], 37.

`CC(C)C(=O)SCCCCC[C@H](NC(=O)OC(C)(C)C)C(=O)NC1CCCCC1`: the Activity result in the assay with HCT-116 [1] was “Dose-dependent effect”.

Turning to `CC(C)(C)OC(=O)N[C@@H](CCCCCS)C(=O)NC1CCCC1`, the half-inhibitory concentration (IC50) against Histone deacetylase 4 was 1030 nM; at Histone deacetylase 1, 1210 nM; in assay [5], 29 nM. Moreover, the Selectivity ratio was determined as 42 in the assay filed under Homo sapiens [3] and 36 in the assay listed under Homo sapiens [4].
